V-ATPase pHluor: regulators of yeast V-ATPase proton transport. S. cerevisiae, pHLuorin cytosolic pH fluorescence. 350,000 tested, 0.37% active. response, % at 10 µM. AID 504577; in the data active = response mostly above about 7.3%, no sharp cut-off; inactive = mostly below about 5.4%; also: actives read high
T cell modulator: T cell immune modulation candidate. 2C CD8+ T cell-vesicle binding, flow cytometry; active compounds read low. response (vesicle binding), % at 7 µM. 330,000 tested, 0.068% active;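 active = response, share of CD8 T cells binding vesicles, and their 90th percentile fluorescence all below set limits, cut at about 80% in these data, passing the limit was not always enough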;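 also: values below 100% mean blocked vesicle binding to the CD8+ T cells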
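Benchmarks: naked versus QL9-loaded vesicles / Assay system: purified 2C TCR transgenic mouse naive CD8+ T cells / Technique: high-throughput flow cytometry with anti-B7-1 and anti-CD8 staining / Timing: Cell–vesicle co-incubation 1.5 h at 37 °C, staining 20 min on ice / Read-out: percent CD8+ FL2 mean versus row control / Probe or stimulus: QL9-loaded Drosophila micro-vesicles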
Xi reactivation: activators of X-chromosome reactivation in mouse fibroblasts; XiGFP mouse fibroblasts, % GFP-positive cells imaging, 3 d; cells co-treated with 5-aza-dC sensitizer; scaled so ellipticine positive control = 100%; activation, % at 7.58 µM; 360,000 tested, 0.055% active; AID 743238;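 active = mean normalized replicate activation at least 10% and every replicate at or above 10%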;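 also: 0% = median of on-plate neutral control wells and 100% = ellipticine 6 µM median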
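System: SV40-immortalized XiGFP fibroblast cells, line 68-5-11 / Incubation: 3-day compound exposure, then 15 min fixation at room temperature / Compound: single concentration per compound, delivered by pin transfer / Buffer or medium: DMEM plus 5-aza-dC sensitizer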
MIN6 prolif-1: induces beta-cell replication in MIN6 cells. 330,000 tested, 0.29% active. proliferation, % at 10 µM. AID 2380. MIN6 cells proliferation, ATPlite luminescence, 48 h; cells starved in 0.2% serum; 100% = growth in 10% serum;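 active = compounds whose signal lies at least 3.5 SD above the mean of all wells on their plate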;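 also: 0% = DMSO-treated cells in low-serum medium and 100% = 10% serum control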
NTR1 ag: NTR1 (human) agonism. 330,000 tested, 0.17% active. activation, % at 20 µM. NTR1-U2OS beta-arrestin-GFP spot imaging, agonist mode;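 active = activation at or above 40% of the spot to cytoplasm intensity ratio, with at least 20 cells analyzed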;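 also: 0% = DMSO without peptide and 100% = 100 nM NTR1 peptide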
Target sequence (P30989 whole entry, looked up): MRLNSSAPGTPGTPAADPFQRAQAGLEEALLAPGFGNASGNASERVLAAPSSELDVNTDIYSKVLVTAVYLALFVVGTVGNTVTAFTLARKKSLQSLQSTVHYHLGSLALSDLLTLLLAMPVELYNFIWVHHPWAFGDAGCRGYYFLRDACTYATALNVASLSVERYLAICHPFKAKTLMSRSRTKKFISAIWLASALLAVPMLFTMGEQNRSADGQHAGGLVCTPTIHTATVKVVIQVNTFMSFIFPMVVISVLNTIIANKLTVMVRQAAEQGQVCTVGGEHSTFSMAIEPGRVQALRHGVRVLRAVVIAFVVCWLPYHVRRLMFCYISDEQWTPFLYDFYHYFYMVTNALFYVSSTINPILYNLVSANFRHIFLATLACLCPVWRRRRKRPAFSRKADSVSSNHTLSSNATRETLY
Arr AP2 block: blocks beta-arrestin peptide binding to AP2 adaptin; FITC-arrestin peptide / GST-AP2 beads, flow cytometry; AP2 beta2 appendage carries R879A mutation; inhibition, % at 10 µM; 340,000 tested, 0.31% active; AID 504490;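 active = inhibition above a set limit, near 3 SD of compounds lacking own fluorescence, cut at about 54% in these data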;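 also: plate controls were DMSO wells for no effect and 5 µM unlabelled arrestin peptide for full effect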
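System: GST-AP2 R879A bound to glutathione beads, E. coli-expressed. Also added: 50 nM FITC-arrestin peptide. Schedule: compound with beads 12 min RT, then probe 1 h RT. Signal: bead flow cytometry, FITC channel. Read-out basis: percent response.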
MIN6 prolif-2: confirmation of inducers of beta-cell replication in MIN6 cells; shares compounds with MIN6 prolif-1; MIN6 beta-cell proliferation, ATPlite luminescence, 48 h; cells kept in 0.2% serum; scaled between 0.2% and 10% serum; proliferation increase, % at 50 µM; 920 tested, under 10 active; AID 463095;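 active = proliferation increase above 40% at any of the four tested concentrations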
The depositor's hits bear a star; . = no result given. Shown are actives, neighbours in structure and some others; about 0.89% of the full set was active somewhere.

SMILES | V-ATPase pHluor | T cell modulator | Xi reactivation | MIN6 prolif-1 | NTR1 ag | Arr AP2 block | MIN6 prolif-2
Cc1ccc(S(=O)(=O)NCCCNS(C)(=O)=O)cc1 | 1.1 | 294.8 | . | -1.7 | -1.1 | 22.4 | .
CCOc1ncccc1C(=O)OC(C)C(=O)Nc1ccc(N2CCOCC2)cc1 (centres undefined) | -0.2 | 492.2 | -0.1 | 10.1* | 2.9 | 29.5 | 3.6
Cc1cc(NC(=O)c2cnn3c(C(F)F)cc(C4CC4)nc23)no1 | 1.1 | 454.6 | . | 5.5* | 4.5 | 19.0 | 5.4
Cc1c(N=C2NC(=O)/C(=C/c3ccc(O)cc3)S2)c(=O)n(-c2ccccc2)n1C | -3.0 | 446.2 | -0.1 | 4.4* | 2.5 | 27.7 | -2.2
Cc1cc(C(=O)NNC(=O)CCN2CCN(c3ccccc3)CC2)c2ccccc2n1 | 0.6 | 296.2 | 0.1 | -1.3 | 1.7 | 4.5 | .
COc1ccc(CNC(=O)COC(=O)CCOc2ccccc2)cc1 | 0.6 | 349.0 | -0.1 | 0.0 | -2.0 | -1.6 | .
CCc1nc2ccccc2n1CC(O)COCC1CC=CCC1 (centres undefined) | -1.8 | 646.9 | 0.1 | 12.1* | 3.2 | 16.9 | -3.1
Cc1noc(C)c1NC(=O)N(C)C[C@@H]1OCCCC[C@H](C)Oc2ccc(NC(=O)c3ccncc3)cc2C(=O)N([C@H](C)CO)C[C@H]1C | . | . | -1.1 | . | . | . | .
Cc1noc(C)c1NC(=O)Nc1ccc2c(c1)C(=O)N([C@H](C)CO)C[C@@H](C)[C@H](CN(C)S(C)(=O)=O)OCCCC[C@@H](C)O2 | . | . | -0.1 | . | . | . | .
COc1ccc(CN2C[C@H](C)[C@@H](OC)CN(C)C(=O)c3ccc(NC(=O)c4nc5ccccc5s4)cc3OC[C@@H]2C)cc1 | . | . | -0.1 | . | . | . | .
COCC(=O)N(C)C[C@@H]1Oc2cc(C#CCN(C)C)ccc2S(=O)(=O)N([C@H](C)CO)C[C@H]1C | . | . | 0.7 | . | . | . | .
c1ccc(-c2nn3nnnc3c3ccccc23)cc1 | -0.4 | 620.3 | . | -2.4 | 0.9 | 2.6 | .
CCOc1ccccc1N(CC(=O)NCCc1ccc(OC)c(OC)c1)S(=O)(=O)c1ccccc1 | 6.7 | 277.2 | 0.0 | 7.1* | -1.2 | -2.4 | -0.8
Cc1nn(CC#N)c(=O)n1-c1ccc(C(C)C)cc1 | -2.5 | 199.0 | 0.0 | 0.2 | 0.8 | 16.5 | .
Cc1ccc(S(=O)(=O)N2CCN(C(=O)c3nn(C(C)C)c(=O)c4ccccc34)CC2)cc1C | -2.7 | 271.8 | . | 5.4* | 0.6 | 33.9 | -5.3
COc1ccc(-c2noc(COc3ccc4c(c3)OCO4)n2)cc1OC | -0.3 | 161.9 | . | 10.9* | 0.8 | 12.1 | 0.7
CCOC(=O)C1C(=O)CC(C)(O)C(C(=O)OCC)C1c1ccc(N(CC)CC)cc1 (centres undefined) | 0.4 | 792.7 | . | 5.1* | -1.7 | 1.9 | -1.0
COc1ccccc1S(=O)(=O)N1CC[C@@H]2[C@@H](CO)N(C)c3ccc(-c4ccccc4)cc3[C@@H]21 | . | . | -0.1 | . | . | . | .
Cc1cccc2cc3c(N)c(C(=O)Nc4ccc(N5CCOCC5)cc4)sc3nc12 | -1.0 | 242.3 | . | -0.5 | 7.6 | -10.6 | .
COc1cc(CNC(=O)c2ccc3c(c2)S(=O)(=O)c2ccccc2C3=O)cc(OC)c1 | -0.2 | 416.9 | 0.1 | 14.6* | 9.1 | -10.3 | 3.2
CCOc1cc(-c2nc(-c3cc(OC)c(OC)c(OC)c3)no2)cc(OCC)c1OCC | . | 225.1 | . | 6.5* | -0.2 | . | 2.9
COCCC(=O)N1CCC(Oc2ccc(C(=O)N(C)C3CCCCC3)cc2)CC1 | -0.1 | 209.7 | 0.0 | 6.6* | -0.8 | 35.1 | -2.9
O=c1[nH]c(CN2CCN(CCO)CC2)nc2ccccc12 | 3.2 | 260.9 | . | -3.9 | -0.2 | -1.7 | .
CCOC(=O)c1sc(NC(NC(=O)c2ccco2)(C(=O)OC)C(F)(F)F)nc1C (centres undefined) | 0.7 | 245.1 | . | 7.6* | 0.3 | 24.6 | -2.0

Screening data (PubChem BioAssay)
